Assay results taken from ChEMBL document CHEMBL1151746, “Antitumor agents 6. Synthesis, structure-activity relationships, and biological evaluation of spiro[imidazolidine-4,3'-thieno[2,3-g]quinoline]-tetraones and spiro[thieno[2,3-g]quinoline-3,5'-[1,2,4]triazinane]-tetraones with potent antiproliferative activity” (J Med Chem, 2008).
Active and inactive are the calls of the source. The calls are words filed in the database; no cut-off is given here.

Legend:
[1] = tested on: CCRF-CEM; experiment: Antiproliferative activity against human CCRF-CEM cells after 96 hrs by MTT assay; format: functional, cell-based
In short: (§1)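 Exponentially growing cells in RPMI 1640 with 10% FCS were resuspended at 1 × 10⁵ cells/mL in RPMI containing serial dilutions of compound (DMSO solution at 200 µM, diluted in medium). After 96 h at 37 °C, viability was read by MTT. Growth was taken as % of untreated controls, which grew at least three rounds. IC50 came from linear regression, as the mean of three independent determinations.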

[2] = molecular target: T1, DNA topoisomerase 1 (Homo sapiens) (UniProt P11387); experiment: Inhibition of DNA topoisomerase 1-mediated supercoiled pBR322 DNA relaxation at 5 to 10 uM by agarose gel electrophoresis
T1 sequence (whole entry): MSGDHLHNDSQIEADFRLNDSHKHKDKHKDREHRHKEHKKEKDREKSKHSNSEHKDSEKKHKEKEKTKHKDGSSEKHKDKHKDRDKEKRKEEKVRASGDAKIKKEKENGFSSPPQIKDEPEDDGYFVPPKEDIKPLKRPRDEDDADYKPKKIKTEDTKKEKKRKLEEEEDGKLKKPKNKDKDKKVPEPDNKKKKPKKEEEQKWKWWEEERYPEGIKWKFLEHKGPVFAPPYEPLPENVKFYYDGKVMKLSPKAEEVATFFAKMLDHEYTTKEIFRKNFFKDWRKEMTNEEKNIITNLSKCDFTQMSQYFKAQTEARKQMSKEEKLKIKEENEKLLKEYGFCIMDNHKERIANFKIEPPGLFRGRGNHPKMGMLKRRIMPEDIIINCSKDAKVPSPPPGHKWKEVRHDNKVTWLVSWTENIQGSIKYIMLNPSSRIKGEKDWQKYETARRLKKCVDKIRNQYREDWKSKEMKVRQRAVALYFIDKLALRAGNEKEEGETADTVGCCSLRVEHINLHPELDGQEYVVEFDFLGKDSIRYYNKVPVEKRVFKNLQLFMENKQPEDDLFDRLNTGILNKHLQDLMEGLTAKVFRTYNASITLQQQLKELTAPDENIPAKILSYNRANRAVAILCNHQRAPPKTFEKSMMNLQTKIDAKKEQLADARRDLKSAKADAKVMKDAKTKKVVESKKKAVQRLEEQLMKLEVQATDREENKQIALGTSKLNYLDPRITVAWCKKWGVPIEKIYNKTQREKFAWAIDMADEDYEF

[3] = tested on: SF-268; experiment: Antiproliferative activity against human SF-268 cells after 96 hrs by MTT assay; format: functional, cell-based; details: SF-268, 96 h
In short: (§2)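 Solid-tumor cells in their specific media with 10% FCS were seeded at 5 × 10⁴ cells/mL and left to adhere 16 h. Serially diluted compound was then added (DMSO solution at 200 µM, diluted in medium). MTT viability was read 4 days later. IC50 came from linear regression against untreated controls, which grew at least three rounds, as the mean of three independent determinations.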

[4] = molecular target: DNA topoisomerase 2-alpha (Homo sapiens) (UniProt P11388); experiment: Inhibition of DNA topoisomerase 2-mediated negatively supercoiled pBR322 relaxation
Chain of DNA topoisomerase 2-alpha (Homo sapiens) (P11388 whole entry): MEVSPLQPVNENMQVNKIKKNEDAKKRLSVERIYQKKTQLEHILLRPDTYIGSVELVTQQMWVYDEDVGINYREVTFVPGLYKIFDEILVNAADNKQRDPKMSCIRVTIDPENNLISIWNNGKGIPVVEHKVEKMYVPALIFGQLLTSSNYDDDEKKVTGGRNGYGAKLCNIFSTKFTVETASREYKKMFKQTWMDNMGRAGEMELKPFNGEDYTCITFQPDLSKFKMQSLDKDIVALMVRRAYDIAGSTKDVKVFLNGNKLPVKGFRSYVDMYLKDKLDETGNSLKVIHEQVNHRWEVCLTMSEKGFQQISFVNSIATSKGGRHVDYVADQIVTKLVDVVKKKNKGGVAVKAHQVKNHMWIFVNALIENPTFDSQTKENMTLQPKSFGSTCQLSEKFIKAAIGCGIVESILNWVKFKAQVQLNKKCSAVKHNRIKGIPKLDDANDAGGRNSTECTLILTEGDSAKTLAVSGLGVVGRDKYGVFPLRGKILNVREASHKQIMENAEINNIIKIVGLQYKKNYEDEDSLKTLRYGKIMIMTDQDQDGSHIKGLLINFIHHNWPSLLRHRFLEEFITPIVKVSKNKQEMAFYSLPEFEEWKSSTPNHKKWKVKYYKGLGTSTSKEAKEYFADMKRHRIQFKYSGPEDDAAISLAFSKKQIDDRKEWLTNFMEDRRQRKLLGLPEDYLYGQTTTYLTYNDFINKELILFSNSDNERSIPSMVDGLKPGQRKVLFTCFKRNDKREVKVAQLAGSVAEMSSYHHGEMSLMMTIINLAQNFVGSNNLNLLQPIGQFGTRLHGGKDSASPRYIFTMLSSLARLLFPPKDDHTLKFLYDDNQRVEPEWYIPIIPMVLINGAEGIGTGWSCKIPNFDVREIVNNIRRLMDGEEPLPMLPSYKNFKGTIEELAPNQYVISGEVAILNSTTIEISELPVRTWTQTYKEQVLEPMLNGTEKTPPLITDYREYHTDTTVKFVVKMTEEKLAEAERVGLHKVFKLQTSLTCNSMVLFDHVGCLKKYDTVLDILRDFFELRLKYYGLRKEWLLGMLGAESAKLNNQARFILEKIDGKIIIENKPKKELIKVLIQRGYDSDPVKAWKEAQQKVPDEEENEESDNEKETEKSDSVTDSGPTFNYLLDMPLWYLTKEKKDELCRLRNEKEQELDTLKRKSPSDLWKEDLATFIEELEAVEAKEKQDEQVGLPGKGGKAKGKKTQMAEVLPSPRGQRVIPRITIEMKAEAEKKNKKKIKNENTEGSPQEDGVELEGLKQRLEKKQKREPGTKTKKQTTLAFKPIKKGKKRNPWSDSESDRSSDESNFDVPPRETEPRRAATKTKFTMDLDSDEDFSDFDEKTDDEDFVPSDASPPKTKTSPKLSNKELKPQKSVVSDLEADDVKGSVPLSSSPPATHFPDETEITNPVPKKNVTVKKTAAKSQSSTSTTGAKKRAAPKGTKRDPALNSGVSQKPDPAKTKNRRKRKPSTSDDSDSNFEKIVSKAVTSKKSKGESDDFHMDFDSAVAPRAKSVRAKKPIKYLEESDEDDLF

[5] = tested on: CCRF-SB; experiment: Antiproliferative activity against human CCRF-SB cells after 96 hrs by MTT assay; format: functional, cell-based; in short: as §1
[6] = tested on: ACHN; experiment: Antiproliferative activity against human ACHN cells after 96 hrs by MTT assay; format: functional, cell-based; in short: as §2
[7] = tested on: MT4; experiment: Antiproliferative activity against human MT4 cells after 96 hrs by MTT assay; format: functional, cell-based; details: Homo sapiens, MT4, 96 h; in short: as §1
[8] = tested on: HT-29; experiment: Antiproliferative activity against human HT-29 cells after 96 hrs by MTT assay; format: functional, cell-based; details: Homo sapiens, HT-29, 96 h; in short: as §2
[9] = tested on: XF498; experiment: Antiproliferative activity against human XF498 cells after 96 hrs by MTT assay; format: functional, cell-based; details: XF498, 96 h; in short: as §2
[10] = tested on: HeLa; experiment: Antiproliferative activity against human HeLa cells after 96 hrs by MTT assay; format: functional, cell-based; in short: as §2
[11] = tested on: MRC5; experiment: Antiproliferative activity against human MRC5 cells after 96 hrs by MTT assay; format: cell-based; details: MRC5, 96 h; in short: as §1
[12] = tested on: MCF7; experiment: Antiproliferative activity against human MCF7 cells after 96 hrs by MTT assay; format: functional, cell-based; details: MCF7, 96 h; in short: as §2
[13] = molecular target: T1, DNA topoisomerase 1 (Homo sapiens); experiment: Inhibition of DNA topoisomerase 1-mediated supercoiled pBR322 DNA relaxation at 5 uM by agarose gel electrophoresis
[14] = molecular target: T1, DNA topoisomerase 1 (Homo sapiens); experiment: Inhibition of DNA topoisomerase 1-mediated supercoiled pBR322 DNA relaxation at 25 uM by agarose gel electrophoresis
[15] = molecular target: T2, DNA ligase (Enterobacteria phage T4) (UniProt P00970); experiment: Inhibition of T4 DNA ligase by DNA unwinding assay; details: Tequatrovirus T4
T2 sequence (whole entry): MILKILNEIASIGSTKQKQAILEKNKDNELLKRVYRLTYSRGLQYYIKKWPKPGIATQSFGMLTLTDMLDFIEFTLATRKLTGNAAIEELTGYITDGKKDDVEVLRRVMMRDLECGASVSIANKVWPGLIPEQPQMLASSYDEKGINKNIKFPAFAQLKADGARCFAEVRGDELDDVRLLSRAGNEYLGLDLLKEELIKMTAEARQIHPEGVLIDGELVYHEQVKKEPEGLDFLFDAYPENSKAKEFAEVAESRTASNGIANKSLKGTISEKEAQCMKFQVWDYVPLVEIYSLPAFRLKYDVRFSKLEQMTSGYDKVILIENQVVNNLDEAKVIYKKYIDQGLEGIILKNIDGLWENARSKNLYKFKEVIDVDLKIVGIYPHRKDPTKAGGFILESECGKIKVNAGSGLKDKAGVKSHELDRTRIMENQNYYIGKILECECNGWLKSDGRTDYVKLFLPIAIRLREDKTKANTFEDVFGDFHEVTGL
In short: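 EcoRI-linearized pBR322 (0.1 µg) in 30 mM Tris-HCl pH 7.8, 10 mM MgCl2, 10 mM DTT and 0.5 mM ATP was equilibrated with compound 30 min at 20 °C. Excess T4 DNA ligase was then added for 30 min at 20 °C, and reactions were stopped at 55 °C. After phenol extraction, products were resolved on 1% agarose gels.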

IC50 [1] [nM] | Activity [2] | Activity [4] | IC50 [5] [nM] | IC50 [6] [nM] | IC50 [8] [nM] | IC50 [10] [nM] | IC50 [12] [nM] | Activity [13] | Activity [14] | Activity [15] | Structure (SMILES) | IC50 [3] [nM] | IC50 [7] [nM] | IC50 [9] [nM] | IC50 [11] [nM]
1 | inactive | Dose-dependent effect | 2 | 1 | 1 | 5 | 2 |  |  |  | CCCc1ccc(N2C(=O)NC3(CSC4=C3C(=O)c3ncccc3C4=O)C2=O)cc1 (racemic) | 300 | 1 | 450 | 850
20 |  |  |  |  | 2 |  |  | Active | Active | Active | COc1cccc2c1C(=O)c1c(O)c3c(c(O)c1C2=O)C[C@@](O)(C(=O)CO)C[C@@H]3O[C@H]1C[C@H](N)[C@H](O)[C@H](C)O1 [DOXORUBICIN] | 200 | 3 | 160 | 300
